In data set [1] the target is T1, hLPA5 (Homo sapiens, UniProt Q9H1C0). Description: LPA5 calcium mobilization assay. Format: cell-based. The note with it: calcium assay. The procedure, abridged: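 RH7777-hLPA5 cells were plated on poly-D-lysine at 20,000 cells/well in 0.2% FBS medium for 18–20 h at 37 °C. They were loaded 45 min with Calcium 5 dye in HBSS, 20 mM HEPES and 2.5 mM probenecid, pH 7.4. Eight test-compound concentrations were pre-incubated for 15 min at 37 °C, then hexadecyl LPA 16:0 EC80 (30 nM) was added at 10 s. Fluorescence (485/525 nm) was read every 1 s for 90 s. IC50 came from a three-parameter logistic fit of RFU. Duplicate determinations; two or at least three independent experiments.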
T1 sequence (Q9H1C0 whole entry): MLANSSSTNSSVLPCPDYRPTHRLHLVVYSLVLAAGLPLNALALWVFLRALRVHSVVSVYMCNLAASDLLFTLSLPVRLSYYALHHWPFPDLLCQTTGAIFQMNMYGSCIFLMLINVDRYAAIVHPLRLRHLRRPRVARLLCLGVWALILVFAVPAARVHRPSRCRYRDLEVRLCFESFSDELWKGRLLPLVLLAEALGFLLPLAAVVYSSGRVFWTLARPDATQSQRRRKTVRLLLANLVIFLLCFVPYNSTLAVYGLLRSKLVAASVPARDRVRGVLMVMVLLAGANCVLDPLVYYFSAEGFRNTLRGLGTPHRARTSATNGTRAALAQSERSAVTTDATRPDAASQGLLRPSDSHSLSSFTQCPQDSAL
A general note: A change in cytosolic calcium serves as a functional read-out for many receptors and channels.

Data set [2] addresses T1, hLPA5. In words: LPA5 TR-FRET Lance Ultra cAMP assay. Format: cell-based. The note with it: cAMP assay. (In TR-FRET formats the signal depends on donor and acceptor labels being close together.)
Another data set deals with LPA1–LPA4 receptors. Description: LPA1–LPA3 calcium mobilization. Format: cell-based. The following applies: 10 μM in Ca2+ for LPA1–LPA3 and cAMP for LPA4. The method in brief:
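Selectivity was tested with test compound at 10 μM. LPA1–LPA3 calcium mobilization was run externally in CHO cells over-expressing each receptor, under the provider's protocols. LPA4 was a TR-FRET cAMP assay in LPA4-overexpressing CHO cells, following the LPA5 cAMP method but against 250 nM hexadecyl LPA 16:0 (EC80).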

In data set [3] the test system is >50 GPCRs (NIMH Psychoactive Drug Screening Program panel). In words: NIMH PDSP radioligand binding panel. The note with it: < 50% inhibition at 10 μM or pKi ≤ 6.
The target in a further data set is dopamine D3 (Homo sapiens, UniProt P35462). In words: NIMH PDSP radioligand binding, D3.
Sequence of dopamine D3 (P35462 whole entry): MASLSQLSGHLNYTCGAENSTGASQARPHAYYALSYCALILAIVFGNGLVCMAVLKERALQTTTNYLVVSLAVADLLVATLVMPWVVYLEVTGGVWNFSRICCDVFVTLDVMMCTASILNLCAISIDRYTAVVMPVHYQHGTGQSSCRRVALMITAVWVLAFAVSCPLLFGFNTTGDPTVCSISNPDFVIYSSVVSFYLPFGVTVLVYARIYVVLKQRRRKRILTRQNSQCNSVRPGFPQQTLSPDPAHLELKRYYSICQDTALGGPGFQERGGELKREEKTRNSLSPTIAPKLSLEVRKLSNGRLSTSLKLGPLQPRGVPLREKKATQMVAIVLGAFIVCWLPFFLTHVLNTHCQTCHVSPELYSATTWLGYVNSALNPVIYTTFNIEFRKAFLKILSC
Data set [4] is described as follows: Metabolic stability in rat liver microsomes. Format: in vitro ADME. The following applies: pH 7.4. The method in brief: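 Rat liver microsomes (0.5 mg/mL protein) were used in 100 mM potassium phosphate, pH 7.4, at 37 °C, with NADPH at 1 mM final. Samples were taken at 0, 5, 15, 30 and 45 min and quenched 1:1 in cold acetonitrile containing labetalol and glyburide. Parent was measured by LC-MS/MS, and half-life and in vitro clearance were calculated. Two independent experiments in duplicate.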
A general note: Liver microsomes are a subcellular fraction often used to study metabolism.

Data set [5] can be described thus: Bidirectional MDCK-MDR1 permeability. Format: in vitro ADME. The note with it: dog. The procedure, abridged: (§1)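 MDCK-mdr1 cells (passage 5) were grown on polycarbonate Transwell supports for 3 days and rinsed with warm HBSS. They were pre-incubated 30 min at 37 °C in HBSS with 10 mM HEPES and 0.25% BSA, pH 7.4, then TEER was measured. Test compound at 10 μM went to the apical donor (A-to-B) or basolateral donor (B-to-A) side, at 37 °C with light agitation. Receiver was sampled at 30, 60 and 90 min and analysed by LC-MS/MS. Papp came from dQ/dt, area 1.12 cm2 and initial donor concentration. Atenolol and propranolol were references.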

In a further data set the test system is P-glycoprotein (MDR1). In words: Bidirectional MDCK-MDR1 permeability. Format: in vitro ADME. The following applies: dog, MDCK-MDR1, pH 7.4. The procedure, abridged: as §1
A short description of a further data set: Plasma protein binding. Format: in vitro ADME. The following applies: rat. The method in brief:
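Equilibrium dialysis: test compound or controls at 1 μM in rat plasma, in triplicate, against buffer across a 12–14K MWCO cellulose membrane. Incubation ran 6 h at 37 °C with light agitation to equilibrium. Plasma and buffer were extracted with cold acetonitrile/methanol (1:1) and quantified by LC-MS/MS against standard curves. Acebutolol (low-bound) and warfarin (high-bound) served as controls.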

Data set [6] concerns CFA-induced nociceptive hypersensitivity in rats. In words: CFA-induced inflammatory pain model, von Frey mechanical nociception. Format: in vivo, Sprague-Dawley rats. The following applies: i.p.
Data set [7] relates to CCI-induced mechanical allodynia in rats. Description: Chronic constriction injury. The note with it: i.p., 17.8 mg/kg. Format: in vivo, Sprague-Dawley rats.
Data set [8] relates to fentanyl-induced mechanical hypersensitivity in rats. In words: Fentanyl. Format: in vivo. The note with it: i.p.
For data set [9], the system named is locomotor activity in rats. In words: Locomotor activity. Format: in vivo. The note with it: 17.8 mg/kg i.p., 60 min pretreatment, P > 0.05.

With `C#CC1CCN(C(=O)c2cn(-c3ccc4scc(C)c4c3)c(=O)c3cc(OC)c(OC)cc23)CC1` [Compound 66, 4-(4-Ethynylpiperidine-1-carbonyl)-6,7-dimethoxy-2-(3-methylbenzo[b]thiophen-5-yl)isoquinoli-n-1(2H)-one], on hLPA5 [1], the “fold more potent than the 4-fluoro analog 65” value was found to be 2 fold. Moreover, the “fold less potent than 2” value on hLPA5 [2] is reported as 1.7 fold. In the data set on LPA1–LPA4 receptors, the “LPA1–LPA4 inhibition” value is given as less than 50%. The “affinity for panel receptors” value in data set [3] is “no significant affinity for most of the receptors”. Also, the Ki – broadly, a dissociation constant, usually derived from enzyme kinetics or from competition with a known ligand – on dopamine D3 is 380 nM. Also, the CLint scaled (usually a measure of how fast metabolising enzymes remove a compound, apart from limits set by blood flow) at 0.75 h in data set [4] is 74.7 mL/min/kg. Also, the Papp A→B (as a rule, the apparent permeability from the apical to the basolateral side of a cell layer) at 90 min, 10 μM in [5] (MDCK-MDR1, pH 7.4) was determined as 30.4 ×10⁻⁶ cm/s. Also, the Papp B→A – broadly, the apparent permeability from the basolateral to the apical side of a cell layer – at 90 min, 10 μM in data set [5] (MDCK-MDR1, pH 7.4, Papp (B-to-A), MDCK-MDR1 Transwell, 10 μM) was determined as 38.7 ×10⁻⁶ cm/s. The efflux ratio (as a rule, the permeability from basolateral to apical divided by that in the opposite direction, in the common usage) at 90 min, 10 μM in the data set with P-glycoprotein (MDR1) was less than 2.5. Also, the fraction unbound (as a rule, the share of the substance not bound to proteins or other matrix) at 6 h, 1 μM in “Plasma protein binding” is 0.01. In addition, in [6] (17.8 mg/kg), the “effect on CFA-induced nociceptive hypersensitivity” value is on record as “markedly alleviated nociceptive hypersensitivity”. The “duration of effect in CFA model” value in data set [6] (65 and 66 at 17.8 mg/kg, 2 at 32 mg/kg) is ~ 5 h. The “effect on CCI-induced mechanical allodynia” value in [7] is reported as “completely reversed this hypersensitivity condition”. Moreover, in data set [8], the “dose achieving statistical significance in OIH model” value is on record as 5.6 mg/kg; the “effect on fentanyl-induced mechanical hypersensitivity (OIH)” value was “dose-dependently and significantly mitigated this mechanical hypersensitivity”. For the same compound, the “effect on locomotor activity” value in data set [9] is “did not have any measurable effect on the locomotor activity”.
